# According to article PMC12318036 (Nature Communications, 2025):
# Key:
# [1] = system: L-type calcium channel in TPCs; assay: Calcium imaging; type: cell-based, human; conditions: H89 2HCl 10 μM; Fluo-4AM; n = 3
# TPCs = assay: Cell; type: cell-based, human; conditions: forskolin, then H89 2HCl (10 μM), then (S)-(-)-Bay K8644 (10 μM); F-actin, p-MLC2^Ser15, collagen contraction; n = 3
# Summary of the method: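 A commercial collagen gel contraction kit was used. Harvested pericytes (5 × 10^6) were mixed 1:4 v/v with collagen solution and polymerised at 37 °C for 1 h. Medium was then added over each lattice and gels were incubated for 2 days. Gel size (contraction index) was measured at 48 h by image analysis.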
# tumor vessels [2] = assay: Two-photon vasoconstriction assay of tumor vessels exposed to U46619; type: in vivo, mouse; conditions: MC-38-luc-LM3 orthotopic tumor, two-photon microscopy, U46619 10 min; n = 6
# [3] = system: intracellular calcium of TPCs; assay: Intravital GCaMP6 calcium imaging in TPCs treated with U46619; type: in vivo, mouse; conditions: PC^lin-KO-GCaMP6 mice compared with PC^lin-GCaMP6 mice; n = 6
# tumor vessels [4] = assay: Intravital imaging of RBC velocity and vessel diameter change post-U46619; type: in vivo, mouse; conditions: n = 6
# Summary of the method: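 Tumor-bearing mice received FITC-dextran i.v. before imaging. The exposed tumor was viewed with a 4× objective. A rapid line scan (735 lines per second) bisected the central axis of the capillary lumen, so that moving RBCs appeared as oblique shadows. Blood velocity was derived as Δx/Δt.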
Compound,calcium currents in TPCNM^NKX2-3+siPDE1C [1],forskolin-increased calcium currents in TPCLM^siNKX2-3+PDE1C [1],contraction of TPCLM^gNKX2-3+PDE1C (TPCs),"change of capillary diameter after U46619 treatment, PC^lin mice (tumor vessels [2])","reduction of capillary diameter after U46619 treatment, PC^lin-KO mice (tumor vessels [2])",response of intracellular Ca^2+ of TPCs to U46619 [3],"tumor blood velocity after exposure to U46619, PC^lin-KO mice (tumor vessels [4]; compared with before treatment)","vascular diameter after exposure to U46619, PC^lin-KO mice (tumor vessels [4]; compared with before treatment)","tumor blood velocity and vascular diameter before and post-treatment with U46619, PC^lin mice (tumor vessels [4])"
Cl.Cl.O=S(=O)(NCCNC/C=C/c1ccc(Br)cc1)c1cccc2cnccc12 [H89 2HCl],reduced calcium currents,reversed,suppressed,,,,,,
"CCCCC[C@H](O)/C=C/[C@@H]1[C@@H](C/C=C\CCCC(=O)O)[C@H]2CO[C@@H]1C2 [U46619, 9,11-dideoxy-9α,11α-methanoepoxy prostaglandin F2α]",,,,no obvious change,~ 20%,significantly increased,significantly decreased,significantly decreased,no significant difference
